Bioassay records from PubChem BioAssay.
AF4-AF9 inh: MLL-AF4/AF9 protein interaction inhibition; AlphaScreen, biotin-AF4 peptide binding to FLAG-AF9; inhibition, % at 10 µM; 350,000 tested, 0.47% active; AID 651704;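 active means every replicate reaching a set inhibition limit, whatever the replicate mean, cut at about 25% in these data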;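 further: 0% = plate neutral control median and 100% = total signal loss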
ERAP1 inh: ERAP1 (human) enzyme inhibition | Q9NZ08 | recombinant ERAP1, Leu-AMC fluorescence, 60 min | inhibition, % at 10.7 µM | 340,000 tested, 0.15% active;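 active means mean replicate inhibition of at least 30%, or all replicates individually reaching that 30% level; inactive means mean below 30% and not every replicate reaching it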;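 further: 0% = neutral control wells and 100% = L-leucinethiol positive control wells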
S100A4 MyoIIA: inhibitors of human S100A4 binding to myosin IIA peptide. P26447. S100A4/TAMRA-MyoIIA peptide fluorescence polarization. inhibition, % at 10.7 µM. 360,000 tested, 0.14% active. AID 652163;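 active means mean inhibition of at least 70% across replicates, with every replicate also reaching that level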
Target sequence (P26447 whole entry, looked up): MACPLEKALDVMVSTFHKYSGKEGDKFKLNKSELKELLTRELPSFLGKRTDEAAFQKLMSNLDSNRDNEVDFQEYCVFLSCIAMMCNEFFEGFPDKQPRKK
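incubation = readout 5 min after mixing, signal stable up to 60 min | system = S100A4 monomer protein | buffer or medium = HEPES pH 7.2 with CaCl2, KCl, NaCl, DTT, Triton | benchmarks = neutral control DMSO, positive control TFP | also added = fluorescent myosin IIA peptide, 5 nM | compound dosing = one concentration per compound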
rRNA inh HTS: inhibits bacterial ribosomal RNA function over humanized ribosomes; E. coli WT GFP vs humanized-ribosome RFP mutants, fluorescence, 24 h; stronger effect = lower value; DMSO median 0, no signal -100; GFP signal change (wild-type ribosome), % (test concentration not listed); 350,000 tested, 1.6% active; AID 720706;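 active means significant combined selectivity score with lowered wild-type GFP, culture density cut under 30%, mutant RFP and density less affected; inactive means any of these conditions unmet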
E-sel inducer: induces E-selectin expression in human endothelial cells; P16581; AID 686992; activation, % at 7.58 µM; 260,000 tested, 0.37% active; HUVEC E-selectin immunofluorescence imaging; normalized: neutral wells 0, TNF-alpha wells 100;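 active means mean E-selectin-positive cell signal at least 10% of the positive control, reached in at least 60% of replicates, without over 20% cell loss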
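System: HUVEC / Compound: single concentration / Signal: immunofluorescence imaging / Read-out: percent E-selectin-positive cells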
SIRT5 inh: inhibitors of human sirtuin-5 desuccinylase | Q9NXA8 | Purified SirT5, succinyl-peptide AMC, trypsin-coupled fluorescence | inhibition, % at 15 µM | 330,000 tested, 1.1% active | AID 652115; in the data active means inhibition above about 15%
Target sequence (Q9NXA8 whole entry, looked up): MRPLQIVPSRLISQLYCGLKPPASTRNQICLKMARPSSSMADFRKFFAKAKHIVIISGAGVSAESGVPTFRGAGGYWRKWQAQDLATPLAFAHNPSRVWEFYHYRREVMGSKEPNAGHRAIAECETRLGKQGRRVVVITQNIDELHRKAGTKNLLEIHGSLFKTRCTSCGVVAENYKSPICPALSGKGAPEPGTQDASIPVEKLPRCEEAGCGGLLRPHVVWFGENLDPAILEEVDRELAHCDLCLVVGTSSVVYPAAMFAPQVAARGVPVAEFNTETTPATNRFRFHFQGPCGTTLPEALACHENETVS
* marks the source's active call; other numbers are inactive results; . = no result shown; ! = a repeat was not active. Hits are enriched below; roughly 3.4% of the tested compounds scored in any of these assays.

SMILES	AF4-AF9 inh	ERAP1 inh	S100A4 MyoIIA	rRNA inh HTS	E-sel inducer	SIRT5 inh
COCC#Cc1cnc2c(c1)C(=O)N([C@H](C)CO)C[C@@H](C)[C@@H](CN(C)C(=O)CCN1CCCCC1)O2	-4	-3	-6	4	0	-2
COc1ccc(C[C@H]2CCc3cnnn3COCCNC2=O)cc1	.	.	.	1	.	.
Cc1ccc(S(=O)(=O)N(C)C[C@@H]2OCCCC[C@@H](C)Oc3ccc(NC(=O)NC4CCCCC4)cc3C(=O)N([C@@H](C)CO)C[C@@H]2C)cc1	-4	-2	-3	3	0	15*
CC(C)CC#Cc1ccc([C@@H]2[C@H]3CN(C(=O)NC4CCCC4)CC(=O)N3[C@H]2CO)cc1	4	3	-1	-51	-1	0
Nc1[nH]c(C(=O)c2ccccc2)c(-c2ccccc2Cl)c1C(=O)c1ccccc1	0	-1	5	-27*	0	-5
CN(C)CC/C=C1/c2ccccc2Sc2ccc(Cl)cc21	27*!	3	-3	-10	0	-5
Nc1ncnc2c1ncn2C1OC(C(=O)NC2CC2)C(O)C1O (centres undefined)	48*	-1	1	3	0	1
C/C=C/c1ccc2c(c1)O[C@H](CN(C)Cc1ccccn1)[C@H](C)CN([C@H](C)CO)S2(=O)=O	2	2	6	1	0	1
CC(C)Cc1nnc(NC(=O)C2CCN(C(=O)c3ccc(Cl)cc3)CC2)s1	2	0	2	7	.	1
Cc1ccccc1NC(=S)N(Cc1ccco1)C(C)c1cccs1 (centres undefined)	10	.	-5	-13	0	-1
COc1cc(C(=O)Nc2ccc(C)cc2C(NCC(=O)NN)c2ccccc2)cc(OC)c1OC (centres undefined)	1	-2	4	2	0	19*
C[C@H](O)C#Cc1ccc2c(c1)O[C@@H](CN(C)Cc1ccc(-c3ccccc3)cc1)[C@@H](C)CN([C@H](C)CO)S2(=O)=O	3	-4	-14	0	2	23*
Cc1noc(C)c1S(=O)(=O)N(C)C[C@H]1Oc2ccc(NC(=O)CCN3CCOCC3)cc2CC(=O)N([C@@H](C)CO)C[C@H]1C	-1	-1	-5	0	-8	-3
O=C(COC(=O)CC1CC2CCC1C2)NCc1ccccc1 (centres undefined)	-1	-7	-11	-16	0	35*
C[C@H](O)[C@@H]1CN2CCc3c([nH]c4ccccc34)[C@@H]2C[C@@H]1N(C)C(=O)Nc1ccc(F)cc1	5	0	-9	0	3	-1
Cc1ccnc(NC(=O)CCC(=O)N(Cc2ccco2)C(C(=O)NC(C)C)c2ccc(F)cc2)c1 (centres undefined)	0	1	2	0	0	100*
COc1cccc(CNC(=O)C[C@H]2CC[C@H]3[C@H](COc4ccc(NC(=O)c5cccs5)cc4C(=O)N3C)O2)c1	-1	-1	-42	-4	0	-1
Cc1cccc(COC[C@H](Cc2ccccc2)N2CCN(C(=O)c3cc(Cl)cc(Cl)c3)CCC2=O)c1	1	.	-3	12	-7	41*
C[C@@H]1CN([C@@H](C)CO)C(=O)Cc2cc(NS(=O)(=O)c3ccc(Cl)cc3)ccc2O[C@@H]1CN(C)Cc1ccc(Cl)c(Cl)c1	-2	-2	1	0	0	-6
Cc1cc(C)cc(-n2cccc2/C=C2/C(=N)N3C(=NC2=O)SN=C3S(C)(=O)=O)c1	2	1	-12	-28*	.	3
C[C@H]1CN([C@@H](C)CO)C(=O)Cc2cc(NC(=O)CCN3CCOCC3)ccc2O[C@H]1CN(C)S(C)(=O)=O	-3	-1	16	5	-3	2
COc1cc(CN2CC3(CN(C(=O)Nc4cccc(F)c4)C3)c3c(n(C)c4cc(OC)ccc34)[C@@H]2CO)cc(OC)c1	-2	-1	8	5	0	7
CO[C@H]1CN(C)C(=O)c2cc(NC(=O)c3nc4ccccc4s3)ccc2OC[C@H](C)N(Cc2cncnc2)C[C@@H]1C	-15	.	.	1	1	15*
O=C(N[C@@H]1CC[C@H](CCNS(=O)(=O)c2ccccc2)O[C@H]1CO)c1cnccn1	0	-1	-2	3	-1	28*
C[C@@H]1CCCCO[C@@H](CN(C)S(=O)(=O)c2cn(C)cn2)[C@H](C)CN([C@@H](C)CO)C(=O)c2cc(NC(=O)Nc3cccc4ccccc34)ccc2O1	5	0	-25	-7	0	4
C[C@H]1CN([C@@H](C)CO)C(=O)c2c(c3ccccc3n2C)-c2ccccc2CO[C@@H]1CN(C)S(=O)(=O)c1cn(C)cn1	1	-5	-1	3	-4	-7
